The nature of the data set: Toxicity liver stage against HepG2, at 10uM. Also noted: test concentration 10 uM, cell line HepG2-A16-CD81EGFP. The class given is cell-based. Conditions: human, HepG2-A16-CD81EGFP cells; read-out: INHIBITION
The method, boiled down: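 Uninfected HepG2-A16-CD81EGFP cells, 3 × 10^3 per well, 1536-well, plated on prespotted compound at 10 μM final, parasite-free screening media added to match infected plates; puromycin 10 μM positive, DMSO 0.5% negative; run in parallel with 48 h PbLuc assay at 37 °C, 5% CO2; viability by CellTiter-Glo luminescence, normalized to controls.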
With `O=C(NC1CCCCC1)c1ccc(COCC(F)(F)F)o1`, the cytotoxicity at 10 µM was found to be 14.1%.

Regarding `COc1ccc(-c2cn3c(n2)CO[C@@H](CNCc2nccn2C)C3)cc1`, the cytotoxicity at 10 µM is -0.765%. For the compound `O=S1(=O)c2cccnc2OC(COc2ccccc2)CN1CC1CC1` (stereo not drawn), the cytotoxicity at 10 µM is -3.24%. The value for `O=C(O)CCC(=O)N1CCC(c2noc3cc(F)ccc23)CC1` was -14.8%. `CCCN1CCc2nc(SCc3c(C)cc(C)cc3C)[nH]c(=O)c2C1`: the cytotoxicity at 10 µM is -2.33%. The value for `O=C(CCc1ccccc1)N1C[C@H]2CCN[C@H]2C1` was -4.22%. As for `O=C1N(Cc2ccncc2)CCC12CCCNC2` (stereo not drawn), the cytotoxicity at 10 µM was determined as 4.26%. Consider `CN1CCN(C(=O)c2cccn2C)Cc2cccnc21`, for which the cytotoxicity at 10 µM came out at 5.73%. The value for `Cc1csc(NC(=O)C(C)Oc2ccc3c(c2)OCO3)n1` (stereo not drawn) was 8.06%.

For the compound `CCn1cc(NC(=O)C2CCC(=O)N2Cc2ccc(C)o2)cn1` (stereo not drawn), the cytotoxicity at 10 µM was -2.92%. The value for `Cc1cn[nH]c1C1COCCN1C(=O)c1ccc2[nH]nnc2c1` (stereo not drawn) was 2.73%; that for `CSc1nnc(C2CCN(C(=O)N3CCCC3)CC2)n1C` was 2.11%; that for `CN1CCC(c2n[nH]cc2-c2ccnc(N)c2)C1` (stereo not drawn) was 3.79%. The value for `COc1ccc(Br)cc1SCCC(N)=O` was 7.72%; that for `Cc1ccc(C(=O)Nc2cc(C(N)=O)ccc2CN(C)C)cc1Cl` was 18.5%; that for `Cc1cc(CN(C)Cc2cnc3c(c2)c(C)nn3C)no1` was 0.995%.

As for `Cn1cc(S(=O)(=O)NCC(C)(O)c2ccsc2)cn1` (stereo not drawn), the cytotoxicity at 10 µM amounted to 22.1%. As for `COC(=O)c1ccc(CN2CCC(c3n[nH]c(C)n3)CC2)s1`, the cytotoxicity at 10 µM was -2.87%. The value for `CNC(=O)c1cccc(CN2CCC(N(C)Cc3nnc(C)o3)C2)c1` (stereo not drawn) was 8.75%; that for `Cc1cnn(C2CCCN(C(=O)CN(C)c3cnccn3)C2)c1` (stereo not drawn) was -8.73%; that for `Cc1cc(C(C)(O)CNC(=O)CCn2ccnc2C(C)C)c(C)o1` (stereo not drawn) was 4.27%. As for `COc1ccc(Oc2ncccc2NC(=O)N2CC[C@H](O)C2)cc1`, the cytotoxicity at 10 µM turned out to be 1.7%.

Regarding `CC(C(=O)NC1(C#N)CCCCC1)N1CCc2c(ncn2C2CC2)C1` (stereo not drawn), the cytotoxicity at 10 µM amounted to 7.66%. The value for `Cc1cccc(NCCNc2ccc(C#N)cn2)n1` was 18%. The value for `CC(CNC(=O)N1CCS(=O)(=O)CC1)Cc1cccs1` (stereo not drawn) was -9.47%; that for `CCCc1ccc(S(=O)(=O)NC(=O)CCc2cscn2)cc1` was 1.12%; that for `Cc1cc(C)n(CC2CCCN2C(=O)c2ccc3[nH]c(=O)[nH]c3c2)n1` (stereo not drawn) was 3.18%. The value for `O=S(=O)(NCCN1CCOCC1)c1cncc(Cl)c1` was 2.77%. Turning to `CC(=O)c1c[nH]c(C(=O)N2CCN(C(C(N)=O)c3ccccc3)CC2)c1` (stereo not drawn), the cytotoxicity at 10 µM came to 8.61%. The value for `Cc1nc(C2(NCc3cc(C#N)ccc3F)CCCCC2)no1` was 9.68%; that for `CNC(=O)N(Cc1c(F)cccc1F)C1CCCC1` was 8.23%. In the case of `CC1CCN(c2ccnc3ccc(Br)cc23)CC1`, the cytotoxicity at 10 µM was 15.4%. Regarding `CC(C(=O)N(C)Cc1nnc2n1CCC2)S(C)(=O)=O` (stereo not drawn), the cytotoxicity at 10 µM is -6.56%. As to `CN1CCN(S(=O)(=O)c2cccnc2)c2cnccc21`, the cytotoxicity at 10 µM is -0.376%. With `CC(C)(C)Oc1ccc(NCC(=O)NCc2ccco2)cc1`, the cytotoxicity at 10 µM worked out at 2.21%.

Turning to `Cn1ncnc1NCc1ccccc1Cl`, the cytotoxicity at 10 µM is -8.04%. With `O=C(Nc1cccnn1)NC(CCCO)c1ccccc1` (stereo not drawn), the cytotoxicity at 10 µM was -0.908%. The value for `CS(=O)(=O)N1CCc2[nH]cnc2C12CCN(C(=O)c1ccc[nH]1)CC2` was -1.42%; that for `Cc1ccc2nc(C)cc(C(=O)NCc3csc(N(C)C)n3)c2c1` was 1.21%; that for `Cc1nc2c(c(N3CCCOCC3)n1)CCN(C(=O)N1CCCC1)CC2` was 9.2%. Take `COc1ccc(C(=O)N2CCC(c3nccn3C(C)C)CC2)cc1OC`: the cytotoxicity at 10 µM is 1.52%. The value for `COCCN(Cc1ccncc1)C(=O)CCSCc1ccc(F)cc1` was 0.807%; that for `CCCn1ccnc1CN1C[C@@H](CN2CCCN(C)CC2)[C@@H](CO)C1` was 2.81%.

For the compound `CN1CCC(NN2CCN(C)CC2)CC1`, the cytotoxicity at 10 µM is -2.76%. The value for `O=C(c1cccc(Oc2ccccc2)c1)N1CCCC(O)(CO)CC1` (stereo not drawn) was -3.17%.

Regarding `CN(C)C(=O)CN1CCC(c2nnc(Cn3cccn3)n2C2CC2)CC1`, the cytotoxicity at 10 µM was -6.65%. The value for `O=C1NC[C@@]2(C(=O)O)CN(Cc3cccc(CN4CCOCC4)c3)C[C@@H]12` was -7.98%; that for `Cc1nc(NC(=O)N2CCCC(C(F)(F)F)C2)nn1C` (stereo not drawn) was 9.56%; that for `Cc1ccsc1CCNC(=O)C1(Oc2cccnc2C)CCNCC1` was -2.37%. The value for `COc1ccc(CCN2CCCC(CN(C)Cc3[nH]cnc3C)C2)cc1` (stereo not drawn) was -11.7%; that for `Cc1nc(N(C)C)ncc1C(=O)N(Cc1ccncc1)CC1CCCO1` (stereo not drawn) was -1.59%.

For the compound `CCCc1nnc(NCCCn2nc(C)c(Cl)c2C)o1`, the cytotoxicity at 10 µM was -0.351%.

On to `Cc1cccnc1CC(C)N(C)Cc1cccs1` (stereo not drawn), for which the cytotoxicity at 10 µM is -12.4%. On to `O=C(NCc1ccc(C(=O)N2CCCC2)cc1)c1cn2c(n1)CNCC2`, for which the cytotoxicity at 10 µM was -10.2%. As for `COCc1nc2ncc3c(=O)n(-c4cccc(OC)c4)ccc3n2n1`, the cytotoxicity at 10 µM came out at 8.99%. For the compound `Cc1ccc(C(=O)O)c(N2CC(C)(C)[C@@](C)(O)C2)n1`, the cytotoxicity at 10 µM came to 4.5%. The value for `CC(c1ccccc1Cl)N(C)Cc1nc2c(cnn2C)c(=O)[nH]1` (stereo not drawn) was -5.19%. The value for `Cc1ccc(NC(=O)C2CSCN2C(=O)c2ccncc2)c(C)c1` (stereo not drawn) was -10.4%; that for `CCn1ccnc1CN1CCCN(C(=O)c2ccnn2C)CC1` was -5.39%; that for `c1cncc(-c2noc(CN3CCOC(Cn4cccn4)C3)n2)c1` (stereo not drawn) was -11.4%. On to `Cc1cccc(NS(=O)(=O)c2cc(C(=O)O)oc2C)c1Cl`, for which the cytotoxicity at 10 µM is -14.6%. The value for `COc1cc(CNC2CCc3nc(C(C)C)nn3C2)cc2c1OCO2` (stereo not drawn) was -5.82%; that for `Cc1nc(C)c(CC(=O)Nc2ncc(C)s2)c(=O)[nH]1` was -5.49%; that for `CC(C)c1ncc2c(n1)CN(Cc1cccc(C#N)c1)CC2` was -9.03%.

As for `Cn1cc(C2CCCN2Cc2csc(-c3ccsc3)n2)cn1` (stereo not drawn), the cytotoxicity at 10 µM is -8.21%. On to `COc1ccc(CCN2CCCC2Cn2nc(C)nc2C)cc1` (stereo not drawn), for which the cytotoxicity at 10 µM was -7.16%. As to `CN(Cc1nnc2n1CCC2)C(=O)NCCc1ccc2c(c1)OCO2`, the cytotoxicity at 10 µM was -4.77%. On to `O=C(NCCN1CCCCC1)c1ccoc1`, for which the cytotoxicity at 10 µM was -11.3%. The value for `Cc1cc(N2CCC(CC(N)=O)CC2)nc(-c2ccncc2)n1` was -7.22%; that for `O=C1CC2(CCNCC2)C(=O)N1Cc1ccc(F)cc1` was 6.68%. The value for `CN(C)CCCNCCC(c1ccccc1)C1CCOC(C)(C)C1` (stereo not drawn) was -7.91%; that for `COCCN1CCC2(CC1)CC(NC(=O)C1CC1)c1ccccc1O2` (stereo not drawn) was 1.67%; that for `CNC(=O)[C@@H]1C[C@H]2CN(C(=O)c3ccco3)C[C@H]2N1C(C)C` was -1.84%.
